Results on 26 molecules are retold here after ChEMBL document CHEMBL1157581, “Synthesis, metabolism and in vitro cytotoxicity studies on novel lavendamycin antitumor agents” (Bioorg Med Chem, 2010).

Molecules are shown by their SMILES. The source made the active and inactive calls. The rule behind the calls is not given here.

Broadly, the IC50 is the midpoint of a concentration-inhibition curve. Low values mean higher potency, high ones lower potency. As a reminder, the inhibition is the drop in the measured response relative to a control, in per cent.

Assay [1] has as its system BE. Kind of assay: Selectivity index, ratio of IC50 for NQO1 deficient human BE cells to IC50 for human BE cells expressing human NQO1.
Assay [2] concerns BE. Kind of assay: Cytotoxicity against NQO1 deficient human BE cells after 3 to 5 days by MTT assay. It is filed as functional, cell-based. The method in brief: (§1)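 BE colon adenocarcinoma cells and NQO1-transfected BE-NQ cells (337 nmol/min/mg protein, DCPIP) in MEM with 10% FBS, 37 °C, 5% CO2. Seeded 10,000 cells/mL, attached 16 h, exposed 2 h, then washed out into fresh medium for 3–5 days. MTT 50 µg, 4 h, formazan in DMSO, A560; IC50 from semi-log plots of percent control.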
For orientation: Tetrazolium assays rely on reduction of a dye to a coloured formazan, in cell work by metabolically active cells.

Assay [3] relates to BE. The experiment in a line: Cytotoxicity against human BE cells expressing human NQO1 after 3 to 5 days by MTT assay. The format is functional, cell-based. The method, boiled down:
as §1

Assay [4] concerns the target NAD(P)H dehydrogenase [quinone] 1 (Homo sapiens) (UniProt P15559). Kind of assay: Activity of human NQO1 assessed as initial rate of compound reduction per mg of protein at 25 uM in presence of NADH by cytochrome c reduction assay. The method, boiled down: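 Recombinant human NQO1 (0.1–3 µg) with cytochrome c 70 µM as terminal electron acceptor, NADH 1 mM, substrate 25 µM in 25 mM Tris-HCl pH 7.4 containing 0.7 mg/mL BSA and 0.1% Tween-20, room temperature, started with NADH. A550 followed; initial rate from linear 0–30 s segment, ε 21.1 mM⁻¹ cm⁻¹, µmol cytochrome c/min/mg NQO1; at least triplicate.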

Assay [5] concerns A549. The experiment in a line: Inhibition of clonogenic survival of human A549 cells at 100 nM. The format is functional.
Assay [6] relates to A549. The experiment in a line: Suppression of clonogenic survival of human A549 cells at <100 nM. It is filed as functional, cell-based.
Assay [7] concerns BE. Kind of assay: Selectivity index, ratio of IC50 for human BE cells expressing human NQO1 to IC50 for NQO1 deficient human BE cells. The format is functional.

Chain of NAD(P)H dehydrogenase [quinone] 1 (Homo sapiens) (P15559 whole entry): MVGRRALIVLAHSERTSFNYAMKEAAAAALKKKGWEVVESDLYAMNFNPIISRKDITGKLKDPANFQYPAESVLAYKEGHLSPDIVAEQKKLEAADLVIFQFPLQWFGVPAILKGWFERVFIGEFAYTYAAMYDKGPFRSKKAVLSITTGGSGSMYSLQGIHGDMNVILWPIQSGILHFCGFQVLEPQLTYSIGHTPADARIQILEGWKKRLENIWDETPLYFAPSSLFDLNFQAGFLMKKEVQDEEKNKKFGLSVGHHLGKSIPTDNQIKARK

On to `NC1=CC(=O)c2ccc(-c3nc(C(=O)NCCO)cc4c3[nH]c3ccccc34)nc2C1=O`, for which the “Ratio IC50” value in the assay on BE [1] amounted to 1. Besides, the IC50 with BE [2] and in the assay on BE [3] was 1.1 µM throughout. Further, the Activity in assay [4] is 26 µmol/min.
As to `N=C1C=C(O)c2ccc(-c3nc(C(N)=O)cc4c3[nH]c3ccccc34)nc2C1=O`, the inhibition at 0.1 µM with A549 [5] stood at 100%.
Consider `CCOC(=O)c1cc2c([nH]c3ccccc32)c(-c2ccc3c(n2)C(=O)C(N)=C(Cl)C3=O)n1`, for which the IC50 in the assay with BE [2] and in the assay with BE [3] was over 50 µM in each case. In assay [4], the Activity turned out to be 6.9 µmol/min.
As for `COC(=O)c1nc(-c2ccc3c(n2)C(=O)C(N)=CC3=O)c2[nH]c3ccc(O)cc3c2c1C`, in the assay on BE [1], the “Ratio IC50” value turned out to be 2.5. Besides, the concentration for half-maximal inhibition (IC50) in the assay on BE [2] was 14 µM; in the assay on BE [3], 5.7 µM. In assay [4], the Activity was determined as 31 µmol/min.
Take `COC(=O)c1nc(-c2ccc3c(n2)C(=O)C(NC(=O)c2ccco2)=CC3=O)c2[nH]c3ccccc3c2c1C`: the IC50 with BE [2] and in the assay with BE [3] was over 50 µM throughout. For the same molecule, in assay [4], the Activity came out at 5.8 µmol/min.
On to `COC(=O)c1[nH]c(-c2ccc3c(n2)C(=O)C(=N)C(Cl)=C3O)c2nc3ccccc3c-2c1C`, for which, in the assay on A549 [5], the inhibition at 0.1 µM was determined as 70%. In addition, the inhibition result in the assay with A549 [6] is “Active”.
Turning to `NC1=CC(=O)c2ccc(-c3nc(C(=O)N4CCCC4)cc4c3[nH]c3ccccc34)nc2C1=O`, the “Ratio IC50” value in the assay with BE [1] is over 1.1. The IC50 with BE [2] is over 50 µM; in the assay with BE [3], 45 µM. In assay [4], the Activity was found to be 35 µmol/min.
Turning to `CCC(C)OC(=O)c1cc2c([nH]c3ccccc32)c(-c2ccc3c(n2)C(=O)C(NC(C)=O)=CC3=O)n1` (stereo not given), the concentration for half-maximal inhibition (IC50) came to 33 µM with BE [2] and 40 µM in the assay with BE [3]. The “Ratio IC50” value with BE [7] was 0.8. Besides, the Activity in assay [4] came to 3.9 µmol/min.
Turning to `CCCOC(=O)c1cc2c([nH]c3ccccc32)c(-c2ccc3c(n2)C(=O)C(NC(C)=O)=CC3=O)n1`, the “Ratio IC50” value with BE [1] turned out to be 1.3. Besides, the figures for the half-inhibitory concentration (IC50) in the assay on BE [2] and in the assay with BE [3] were 3.2 µM and 2.4 µM, respectively. Moreover, the Activity in assay [4] was found to be 6.8 µmol/min.
Turning to `COC(=O)c1cc2c([nH]c3ccccc32)c(-c2ccc3c(n2)C(=O)C(NC(=O)C(C)C)=CC3=O)n1`, the IC50 with BE [2] and in the assay on BE [3] was over 50 µM in each case. For the same molecule, the Activity in assay [4] was found to be 0.04 µmol/min.
For `COC(=O)c1cc2c([nH]c3ccccc32)c(-c2ccc3c(n2)C(=O)C(NC=O)=CC3=O)n1`, the “Ratio IC50” value in the assay with BE [1] is reported as 1.4. For the same molecule, the figures for the IC50 in the assay on BE [2] and in the assay with BE [3] were 14 µM and 10 µM, respectively. Moreover, in assay [4], the Activity is 20 µmol/min.
The corresponding values for `CCOC(=O)c1cc2c([nH]c3ccc(O)cc32)c(-c2ccc3c(n2)C(=O)C(NC(C)=O)=CC3=O)n1` are 0.8, 4 µM, 4.8 µM and 21 µmol/min.
In the case of `COC(=O)c1cc2c([nH]c3ccccc32)c(-c2ccc3c(n2)C(=O)C(NC(C)=O)=CC3=O)n1`, the inhibition result in the assay on A549 [6] is “Active”.
On to `O=C(CCl)NC1=CC(=O)c2ccc(-c3nc(C(=O)N4CCCC4)cc4c3[nH]c3ccccc34)nc2C1=O`, for which, in the assay with BE [1], the “Ratio IC50” value is recorded as 2.7. For the same molecule, the half-maximal inhibitory concentration (IC50) is 8 µM with BE [2] and 3 µM in the assay on BE [3]. Also, the Activity in assay [4] was 34 µmol/min.
As to `CC(C)CCOC(=O)c1cc2c([nH]c3ccc(O)cc32)c(-c2ccc3c(n2)C(=O)C(N)=CC3=O)n1`, the half-inhibitory concentration (IC50) in the assay with BE [2] and in the assay with BE [3] was over 50 µM throughout. In assay [4], the Activity was found to be 2.9 µmol/min.
For the molecule `COC(=O)c1cc2c([nH]c3ccccc32)c(-c2ccc3c(n2)C(=O)C(N)=CC3=O)n1`, the “Ratio IC50” value in the assay with BE [1] worked out at 2. Also, the IC50 in the assay with BE [2] turned out to be 45 µM; in the assay with BE [3] it was 22 µM. For the same molecule, in assay [4], the Activity was 28 µmol/min.
For `CCCCOC(=O)c1cc2c([nH]c3ccccc32)c(-c2ccc3c(n2)C(=O)C(NC(=O)CCC(=O)O)=CC3=O)n1` the same measures were 1.6, 12 µM, 7.6 µM and 5.2 µmol/min.
As to `NC(=O)c1cc2c([nH]c3ccccc32)c(-c2ccc3c(n2)C(=O)C(NC(=O)CCl)=CC3=O)n1`, the “Ratio IC50” value in the assay on BE [1] is reported as 2.1. Also, the figures for the IC50 in the assay with BE [2] and in the assay with BE [3] were 12 µM and 5.8 µM, respectively. Besides, the Activity in assay [4] was determined as 13 µmol/min.
For `NC1=CC(=O)c2ccc(-c3nc(C(=O)N4CCOCC4)cc4c3[nH]c3ccccc34)nc2C1=O` the same measures were 9, 18 µM, 2 µM and 103 µmol/min.
Regarding `CC(=O)NC1=CC(=O)c2ccc(-c3nc(C(=O)NCC(O)CO)cc4c3[nH]c3ccccc34)nc2C1=O` (stereo not given), in the assay on BE [1], the “Ratio IC50” value is on record as over 2.8. The IC50 is over 50 µM in the assay on BE [2] and 18 µM in the assay with BE [3]. In addition, in assay [4], the Activity was found to be 36 µmol/min.
For `COC(=O)c1nc(-c2ccc3c(n2)C(=O)C(N)=C(OC)C3=O)c2[nH]c3ccccc3c2c1C`, the inhibition result in the assay on A549 [6] is “Active”.
Still for that read-out and setting: the value for `COC(=O)c1[nH]c(-c2ccc3c(n2)C(=O)C(NC(C)=O)=CC3=O)c2nc3ccccc3c-2c1C` was “Active”.
Turning to `CC(=O)NC1=CC(=O)c2ccc(-c3nc(C(=O)N4CCN(Cc5ccccc5)CC4)cc4c3[nH]c3ccccc34)nc2C1=O`, the “Ratio IC50” value in the assay with BE [1] was determined as 0.7. Also, the figures for the IC50 with BE [2] and in the assay with BE [3] were 6.5 µM and 9.8 µM, respectively. For the same molecule, the Activity in assay [4] is 8.7 µmol/min.
`CC(=O)NC1=CC(=O)c2ccc(-c3nc(C(=O)N4CCCC4)cc4c3[nH]c3ccccc34)nc2C1=O`: the “Ratio IC50” value in the assay with BE [1] was found to be 2.1. Also, the IC50 was 13 µM in the assay on BE [2] and 6.2 µM in the assay on BE [3]. The Activity in assay [4] was found to be 43 µmol/min.
For `CCOC(=O)c1cc2c([nH]c3ccccc32)c(-c2ccc3c(n2)C(=O)C(NC(C)=O)=CC3=O)n1`, the “Ratio IC50” value in the assay with BE [1] was 1.3. The figures for the IC50 in the assay on BE [2] and in the assay on BE [3] were 13 µM and 10 µM, respectively. Moreover, the Activity in assay [4] is 3.6 µmol/min.
With `CC(=O)NC1=CC(=O)c2ccc(-c3nc(C(=O)NCCO)cc4c3[nH]c3ccccc34)nc2C1=O`, the IC50 in the assay on BE [2] and in the assay with BE [3] was over 50 µM throughout. Also, the Activity in assay [4] was 2.2 µmol/min.
